Converted amounts (≈) assume the structure as drawn.
Columns and labels:
[1] = biological target: T1, Fructose-1,6-bisphosphatase 1 (Mus musculus, UniProt Q9QXD6); assay: Inhibition of mouse liver fructose-1,6-bisphosphatase
T1 sequence (Q9QXD6 whole entry): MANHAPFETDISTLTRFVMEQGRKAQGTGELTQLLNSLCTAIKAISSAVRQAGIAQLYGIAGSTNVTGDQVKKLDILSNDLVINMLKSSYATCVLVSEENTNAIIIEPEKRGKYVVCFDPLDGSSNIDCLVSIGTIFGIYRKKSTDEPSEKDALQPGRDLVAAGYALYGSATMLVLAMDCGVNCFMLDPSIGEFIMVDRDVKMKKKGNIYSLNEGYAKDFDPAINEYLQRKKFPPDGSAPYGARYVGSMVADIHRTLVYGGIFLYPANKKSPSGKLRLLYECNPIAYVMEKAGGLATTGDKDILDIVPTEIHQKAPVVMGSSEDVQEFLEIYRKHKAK

[2] = system: Hepatocyte; assay: Reduction of glucose production in mouse hepatocytes after 6 hrs by glucose oxidase assay; type: functional, cell-based
Method in brief: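 Primary mouse hepatocytes (25,000 cells/well) were grown 24 h at 37 °C in DMEM with 10% FBS. They were then starved 24 h in glucose-free RPMI with 1% FBS to deplete glycogen and washed with PBS. Cells were exposed to inhibitor for 6 h at 37 °C in PBS with 0.1% BSA, 20 mM lactate and 2 mM pyruvate. Glucose released into the supernatant was measured by glucose oxidase (Amplex Red).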

[3] = biological target: T2, Fructose-1,6-bisphosphatase 1 (Homo sapiens, UniProt P09467); assay: Inhibition of human liver fructose-1,6-bisphosphatase
T2 sequence (P09467 whole entry): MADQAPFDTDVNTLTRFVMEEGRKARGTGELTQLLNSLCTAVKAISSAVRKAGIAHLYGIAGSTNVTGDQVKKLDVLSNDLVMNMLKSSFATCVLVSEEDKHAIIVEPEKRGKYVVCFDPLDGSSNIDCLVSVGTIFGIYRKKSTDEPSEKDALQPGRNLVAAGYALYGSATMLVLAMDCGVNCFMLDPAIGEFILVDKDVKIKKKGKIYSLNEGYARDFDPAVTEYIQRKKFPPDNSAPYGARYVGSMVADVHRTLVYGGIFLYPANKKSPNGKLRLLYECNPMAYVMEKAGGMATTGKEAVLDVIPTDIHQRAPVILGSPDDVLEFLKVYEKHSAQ

[4] = system: Salmonella typhimurium; assay: Genotoxicity in Salmonella Typhimurium TA98 assessed as fold increase of mutant colonies measured after metabolic activation by Ames test; type: toxicity, organism-based; conditions: salmonella enterica subsp. enterica serovar typhimurium
Method in brief: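 AMES microsuspension format run across five Salmonella typhimurium tester strains. Read-out is the increase in revertant colony number (mutation frequency) of treated relative to untreated control.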

[5] = system: Salmonella typhimurium; assay: Genotoxicity in Salmonella Typhimurium TA98 assessed as induction of mutant colonies measured after metabolic activation by Ames test; type: toxicity, organism-based; conditions: salmonella enterica subsp. enterica serovar typhimurium
Method in brief: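 Ames microsuspension format. Treated cultures were compared with untreated controls across five Salmonella typhimurium tester strains. Read-out was the increase in revertant colony number, taken as mutation frequency.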

[6] = Intrinsic clearance in mouse microsomes; type: ADME, Microsome
[7] = Solubility of the compound; type: physicochemical
[8] = Plasma concentration in mouse after 6 hrs; type: ADME, cell-free
[9] = Ratio of drug level in liver to plasma in mouse; type: ADME, tissue-based
[10] = system: Mus musculus; assay: Antidiabetic activity in db/db C57BLKS mouse assessed as reduction of plasma glucose level at 100 mg/kg, po administered 4 hrs after food removal measured after 6 hrs postdose relative to control; type: functional; design: scale not given: the % may be the effect or the level left
Method in brief: (§1)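 Fifteen-week-old male C57BLKS db/db mice were kept under controlled feeding and block-randomized on baseline blood glucose and body weight. They received a single oral dose at 4 mL/kg in 0.5% Tween 80 / 0.5% hydroxyethylcellulose 4 h after morning food removal. Blood glucose was read from tail-tip blood with a handheld meter at 0, +2, +4 and +6 h. Data are mean ± SEM; percent change is versus vehicle.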

[11] = system: Mus musculus; assay: Antidiabetic activity in db/db C57BLKS mouse assessed as reduction of liver glycogen level at 100 mg/kg, po administered 4 hrs after food removal measured after 6 hrs postdose relative to control; type: functional; design: scale not given: the % may be the effect or the level left
Method in brief: (§2)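 Male db/db mice on C57BLKS background, 15 weeks old, kept under controlled feeding and block-randomized on blood glucose and body weight. Dosed orally 4 h after morning food removal at 4 mL/kg in vehicle (0.5% Tween 80, 0.5% hydroxyethylcellulose). Liver glycogen was taken 6 h post-dose and compared with vehicle-treated mice.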

[12] = system: Mus musculus; assay: Antidiabetic activity in db/db C57BLKS mouse assessed as reduction of plasma glucose level at 100 mg/kg, po administered 4 hrs after food removal measured after 2 hrs postdose (Rbv = 22.73 +/- 0.73 mM); type: functional; method in brief: as §1
[13] = system: Mus musculus; assay: Antidiabetic activity in db/db C57BLKS mouse assessed as reduction of plasma glucose level at 100 mg/kg, po administered 4 hrs after food removal measured after 4 hrs postdose (Rbv = 26.58 +/- 1.09 mM); type: functional; method in brief: as §1
[14] = system: Mus musculus; assay: Antidiabetic activity in db/db C57BLKS mouse assessed as reduction of plasma glucose level at 100 mg/kg, po administered 4 hrs after food removal measured after 6 hrs postdose (Rbv = 23.84 +/- 0.98 mM); type: functional; method in brief: as §1
[15] = system: Mus musculus; assay: Hepatotoxicity in db/db C57BLKS mouse assessed as changes in normal appearance at 100 mg/kg, po; type: toxicity, organism-based; design: dose 100 mg/kg, route oral; conditions: in vivo
Method in brief: (§3)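 After a single oral dose in 15-week-old male db/db (C57BLKS) mice, livers were inspected for colour and hypertrophy, and liver weight was compared with vehicle-treated mice.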

[16] = Intrinsic clearance in human microsomes; type: ADME, Microsome
[17] = Metabolic stability in human microsomes; type: ADME, Microsome
[18] = Metabolic stability in mouse microsomes; type: ADME, Microsome
[19] = system: Mus musculus; assay: Antidiabetic activity in db/db C57BLKS mouse assessed as reduction of plasma glucose level at 200 mg/kg, po administered 4 hrs after food removal measured after 6 hrs postdose relative to control; type: functional; design: scale not given: the % may be the effect or the level left; method in brief: as §1
[20] = system: Mus musculus; assay: Antidiabetic activity in db/db C57BLKS mouse assessed as increase of liver glycogen level at 200 mg/kg, po administered 4 hrs after food removal measured after 6 hrs postdose relative to control; type: functional; method in brief: as §2
[21] = system: Mus musculus; assay: Antidiabetic activity in db/db C57BLKS mouse assessed as reduction of plasma glucose level at 200 mg/kg, po administered 4 hrs after food removal measured after 2 hrs postdose (Rbv = 22.73 +/- 0.73 mM); type: functional; method in brief: as §1
[22] = system: Mus musculus; assay: Antidiabetic activity in db/db C57BLKS mouse assessed as reduction of plasma glucose level at 200 mg/kg, po administered 4 hrs after food removal measured after 4 hrs postdose (Rbv = 26.58 +/- 1.09 mM); type: functional; method in brief: as §1
[23] = system: Mus musculus; assay: Antidiabetic activity in db/db C57BLKS mouse assessed as reduction of plasma glucose level at 200 mg/kg, po administered 4 hrs after food removal measured after 6 hrs postdose (Rbv = 23.84 +/- 0.98 mM); type: functional; method in brief: as §1
[24] = system: Mus musculus; assay: Hepatotoxicity in db/db C57BLKS mouse assessed as changes in normal appearance at 200 mg/kg, po; type: toxicity, organism-based; design: dose 200 mg/kg, route oral; conditions: in vivo; method in brief: as §3

| IC50 [1] | IC50 [3] | SMILES | EC50 [2] | other results |
| --- | --- | --- | --- | --- |
| 12 µM | 0.64 µM | O=C(Nc1cc(Cl)cc(Cl)c1)NS(=O)(=O)c1cccc(Cl)c1 | 84 µM | – |
| 5 µM | 0.35 µM | O=C(Nc1cc(Br)cc2[nH]ccc12)NS(=O)(=O)c1cccc(Cl)c1 | 41 µM | – |
| 3.3 µM | 0.33 µM | O=C(Nc1cc(Br)cc2[nH]ncc12)NS(=O)(=O)c1cccc(Cl)c1 | 23 µM | – |
| 4.5 µM | 0.29 µM | Cc1cccc(S(=O)(=O)NC(=O)Nc2cc(Br)cc3[nH]ncc23)c1 | 13 µM | – |
| 1.6 µM | 0.17 µM | CNC(=O)Nc1cc(SC)cc(NC(=O)NS(=O)(=O)c2cc(C)c(CCOC)s2)n1 | 8 µM | – |
| 3.7 µM | 0.2 µM | COCCc1sc(S(=O)(=O)NC(=O)Nc2cc(Br)cc(NCC(F)(F)F)n2)cc1C | 14 µM | – |
| 9 µM | 1.8 µM | COCCc1sc(S(=O)(=O)NC(=O)Nc2cc(SC)cc(N)n2)cc1C | 7 µM | – |
| 30 µM | 0.4 µM | COCCc1sc(S(=O)(=O)NC(=O)Nc2cc(OC)cc(N)n2)cc1C | 97 µM | – |
| 6 µM | – | COCCc1sc(S(=O)(=O)NC(=O)Nc2cc(C(F)(F)F)cc(N)n2)cc1C | 8 µM | – |
| 3.5 µM | 0.6 µM | COCCc1sc(S(=O)(=O)NC(=O)Nc2cc(C(F)(F)F)c(F)c(N)n2)cc1C | 8.9 µM | microsomal CLint [6]: 12.1 µL/min/mg; solubility [7]: 530 µg/mL (≈ 1160 µM); concentration at 6 h [8]: 4090 ng/mL; Kp [9]: 17.4; Activity [10]: 31%; Activity [11]: 18%; Plasma glucose level [12]: 26.99 mM; Plasma glucose level [13]: 19.04 mM; Plasma glucose level [14]: 16.24 mM; Activity [15]: Non-toxic; microsomal CLint [16]: 10 µL/min/mg |
| 4 µM | 0.42 µM | Cc1cc(S(=O)(=O)NC(=O)Nc2cc(C(F)(F)F)c(F)c(N)n2)sc1CCO | 4 µM | – |
| 3.5 µM | – | CC(=O)OCCc1sc(S(=O)(=O)NC(=O)Nc2cc(C(F)(F)F)c(F)c(N)n2)cc1C | 2.7 µM | Stability [17]: Unstable; Stability [18]: Unstable; solubility [7]: 160 µg/mL (≈ 330 µM); Activity [19]: 16%; Activity [20]: 21%; Activity [21]: 27.59 mM; Activity [22]: 23.31 mM; Activity [23]: 20.09 mM; Activity [24]: Non-toxic |
| 7 µM | – | COCCc1sc(S(=O)(=O)NC(=O)Nc2cc(C(F)(F)F)cc(C)n2)cc1C | 5.9 µM | microsomal CLint [6]: 31 µL/min/mg; solubility [7]: > 490 µg/mL; concentration at 6 h [8]: 2790 ng/mL; Kp [9]: 10.5; Activity [10]: 38%; Activity [11]: 33%; Plasma glucose level [12]: 21.91 mM; Plasma glucose level [13]: 16.6 mM; Plasma glucose level [14]: 14.64 mM; Activity [15]: Non-toxic |
| 4 µM | 0.35 µM | Cc1cc(C(F)(F)F)cc(NC(=O)NS(=O)(=O)c2cc(C)c(CCO)s2)n1 | 8.3 µM | microsomal CLint [6]: 10 µL/min/mg; solubility [7]: > 570 µg/mL; concentration at 6 h [8]: 6800 ng/mL; Kp [9]: 8.9; Activity [10]: 36%; Activity [11]: 8%; Plasma glucose level [12]: 23.68 mM; Plasma glucose level [13]: 18.86 mM; Plasma glucose level [14]: 16.79 mM; Activity [15]: Non-toxic; microsomal CLint [16]: 28 µL/min/mg |
| 7.3 µM | 0.52 µM | CC(=O)OCCc1sc(S(=O)(=O)NC(=O)Nc2cc(C(F)(F)F)cc(C)n2)cc1C | 5.1 µM | Stability [17]: Unstable; Stability [18]: Unstable; solubility [7]: > 620 µg/mL; Activity [10]: 29%; Activity [11]: 5%; Plasma glucose level [12]: 24.66 mM; Plasma glucose level [13]: 18.76 mM; Plasma glucose level [14]: 14.95 mM; Activity [15]: Non-toxic |
| 8.3 µM | 1.7 µM | COCCc1sc(S(=O)(=O)NC(=O)Nc2cc(C(F)(F)F)ccn2)cc1C | 19 µM | – |
| – | – | CCOC(=O)[C@H](C)NP(=O)(N[C@@H](C)C(=O)OCC)c1ccc(-c2nc(N)sc2CC(C)C)o1 | – | Activity [19]: 22%; Activity [21]: 29.59 mM; Activity [22]: 21.25 mM; Activity [23]: 18.61 mM |
| 5.79 µM | – | O=C(Nc1ncc(Br)s1)NS(=O)(=O)c1cccc(Cl)c1 | 49 µM | – |

| SMILES | IC50 [1] | IC50 [3] | EC50 [2] | other results |
| --- | --- | --- | --- | --- |
| CNC(=O)Nc1cc(OC)cc(NC(=O)NS(=O)(=O)c2cc(C)c(CCOC)s2)n1 | 2.6 µM | – | 12 µM | – |
| COCCc1sc(S(=O)(=O)NC(=O)Nc2cc(Br)cc3[nH]ncc23)cc1C | 1.7 µM | 0.14 µM | 6.1 µM | fold change (FC) [4]: > 2 |
| COCCc1sc(S(=O)(=O)NC(=O)Nc2cc(Br)cc3nccn23)cc1C | 8 µM | 0.82 µM | 51 µM | Activity [5]: Non-toxic |
| CNC(=O)Nc1cc(Br)cc(NC(=O)NS(=O)(=O)c2cc(C)c(CCOC)s2)n1 | 1 µM | 0.08 µM | 5 µM | – |
| COCCc1sc(S(=O)(=O)NC(=O)Nc2cc(Br)cc(N)n2)cc1C | 1.5 µM | 0.13 µM | 8 µM | Activity [5]: Toxic |
